Test results: ChEMBL document CHEMBL1909541, “Hantzsch reaction: synthesis and characterization of some new 1,4-dihydropyridine derivatives as potent antimicrobial and antioxidant agents” (Eur J Med Chem, 2011)

How the values were obtained:
Assay type in all cases: functional
[1] = tested on: Staphylococcus aureus; test: Antibacterial activity against Staphylococcus aureus ATCC 25923 at 1 mg/mL after 24 hrs by agar-well diffusion method; details: ATCC 25923, 24 h, read-out: IZ
Summary of the method: (§1)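 Well diffusion on Mueller-Hinton agar seeded with 24 h old cultures. Test compounds dissolved in DMSO at 1, 0.5 and 0.25 mg/mL. 6 mm wells were punched with a sterile cork borer, test solutions added, and plates incubated 24 h at 37 °C.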

[2] = Antifungal activity against Chrysosporium keratinophilum MTCC 2827 at 0.25 mg/mL after 72 hrs by agar-well diffusion method
Summary of the method: (§2)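 Fungal spore suspensions made in normal saline were spread onto agar adjusted to pH 5.7, then dried 1 h at 37 °C. Wells were cut and loaded with test compounds in DMSO at different concentrations, with a DMSO control. Plates run in triplicate at 25 °C for 72 h. Read-out was inhibition zone diameter.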

[3] = tested on: Escherichia coli; test: Antibacterial activity against Escherichia coli ATCC 25922 at 0.25 mg/mL after 24 hrs by agar-well diffusion method; details: ATCC 25922, 24 h, read-out: IZ; summary of the method: as §1
[4] = Antifungal activity against Chrysosporium keratinophilum MTCC 2827 at 0.5 mg/mL after 72 hrs by agar-well diffusion method; summary of the method: as §2
[5] = tested on: Pseudomonas aeruginosa; test: Antibacterial activity against Pseudomonas aeruginosa ATCC 27853 at 1 mg/mL after 24 hrs by agar-well diffusion method; details: ATCC 27853, 24 h, read-out: IZ; summary of the method: as §1
[6] = tested on: Escherichia coli; test: Antibacterial activity against Escherichia coli ATCC 25922 at 0.5 mg/mL after 24 hrs by agar-well diffusion method; details: ATCC 25922, 24 h, read-out: IZ; summary of the method: as §1
[7] = tested on: Pseudomonas aeruginosa; test: Antibacterial activity against Pseudomonas aeruginosa ATCC 27853 at 0.5 mg/mL after 24 hrs by agar-well diffusion method; details: ATCC 27853, 24 h, read-out: IZ; summary of the method: as §1
[8] = tested on: Aspergillus flavus; test: Antifungal activity against Aspergillus flavus MTCC 3306 at 0.25 mg/mL after 72 hrs by agar-well diffusion method; details: MTCC 3306, 72 h, read-out: DIZ; summary of the method: as §2
[9] = tested on: Staphylococcus aureus; test: Antibacterial activity against Staphylococcus aureus ATCC 25923 at 0.25 mg/mL after 24 hrs by agar-well diffusion method; details: ATCC 25923, 24 h, read-out: IZ; summary of the method: as §1
[10] = tested on: Radical scavenging activity; test: Antioxidant activity assessed as DPPH free radical scavenging activity at 100 uM after 30 mins
Summary of the method: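 Sample brought to 1 mL with MeOH and mixed with 3 mL fresh 0.1 mM DPPH. Kept 30 min in the dark, then absorbance read at 517 nm. A DPPH control without sample was included. Scavenging (%) = [(Abs control − Abs sample)/Abs control] × 100.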

[11] = tested on: Candida albicans; test: Antifungal activity against Candida albicans MTCC 3017 at 1 mg/mL after 72 hrs by agar-well diffusion method; details: MTCC 3017, 72 h, read-out: DIZ; summary of the method: as §2
[12] = tested on: Aspergillus flavus; test: Antifungal activity against Aspergillus flavus MTCC 3306 at 1 mg/mL after 72 hrs by agar-well diffusion method; details: MTCC 3306, 72 h, read-out: DIZ; summary of the method: as §2
[13] = tested on: Pseudomonas aeruginosa; test: Antibacterial activity against Pseudomonas aeruginosa ATCC 27853 at 0.25 mg/mL after 24 hrs by agar-well diffusion method; details: ATCC 27853, 24 h, read-out: IZ; summary of the method: as §1
[14] = tested on: Aspergillus flavus; test: Antifungal activity against Aspergillus flavus MTCC 3306 at 0.5 mg/mL after 72 hrs by agar-well diffusion method; details: MTCC 3306, 72 h, read-out: DIZ; summary of the method: as §2
[15] = tested on: Candida albicans; test: Antifungal activity against Candida albicans MTCC 3017 at 0.5 mg/mL after 72 hrs by agar-well diffusion method; details: MTCC 3017, 72 h, read-out: DIZ; summary of the method: as §2
[16] = tested on: Candida albicans; test: Antifungal activity against Candida albicans MTCC 3017 at 0.25 mg/mL after 72 hrs by agar-well diffusion method; details: MTCC 3017, 72 h, read-out: DIZ; summary of the method: as §2
[17] = tested on: Escherichia coli; test: Antibacterial activity against Escherichia coli ATCC 25922 at 1 mg/mL after 24 hrs by agar-well diffusion method; details: ATCC 25922, 24 h, read-out: IZ; summary of the method: as §1
[18] = Antifungal activity against Chrysosporium keratinophilum MTCC 2827 at 1 mg/mL after 72 hrs by agar-well diffusion method; summary of the method: as §2
[19] = tested on: Staphylococcus aureus; test: Antibacterial activity against Staphylococcus aureus ATCC 25923 at 0.5 mg/mL after 24 hrs by agar-well diffusion method; details: ATCC 25923, 24 h, read-out: IZ; summary of the method: as §1

| Structure (SMILES) | zone of inhibition at 1000 µg/mL [1] [mm] | inhibition zone (IZ) [2] [mm] | zone of inhibition at 250 µg/mL [3] [mm] | inhibition zone (IZ) [4] [mm] | zone of inhibition at 1000 µg/mL [5] [mm] | zone of inhibition at 500 µg/mL [6] [mm] | zone of inhibition at 500 µg/mL [7] [mm] | zone of inhibition at 250 µg/mL [8] [mm] | zone of inhibition at 250 µg/mL [9] [mm] | Activity [10] [%] | zone of inhibition at 1000 µg/mL [11] [mm] | zone of inhibition at 1000 µg/mL [12] [mm] | zone of inhibition at 250 µg/mL [13] [mm] | zone of inhibition at 500 µg/mL [14] [mm] | zone of inhibition at 500 µg/mL [15] [mm] | zone of inhibition at 250 µg/mL [16] [mm] | zone of inhibition at 1000 µg/mL [17] [mm] | inhibition zone (IZ) [18] [mm] | zone of inhibition at 500 µg/mL [19] [mm] |
| --- | --- | --- | --- | --- | --- | --- | --- | --- | --- | --- | --- | --- | --- | --- | --- | --- | --- | --- | --- |
| CCOC(=O)C1=C(C)NC(C)=C(C(=O)OCC)C1c1c[nH]nc1-c1cc(Cl)sc1Cl | 13 | 2 | 8 | 2 | 15 | 10 | 12 | 3 | 8 | 32 | 5 | 4 | 10 | 3 | 2 | 2 | 16 | 5 | 9 |
| CCOC(=O)C1=C(C)NC(C)=C(C(=O)OCC)C1c1c[nH]nc1-c1ccc(OC)cc1 | 13 | 0 | 5 | 2 | 10 | 8 | 7 | 0 | 6 | 30.3 | 3 | 2 | 5 | 1 | 1 | 2 | 12 | 3 | 8 |
| COC(=O)C1=C(C)NC(C)=C(C(=O)OC)C1c1c[nH]nc1-c1ccc(Cl)cc1Cl | 6 | 0 | 2 | 1 | 8 | 3 | 4 | 0 | 2 | 35.2 | 3 | 3 | 2 | 2 | 0 | 0 | 6 | 5 | 3 |
| COC(=O)C1=C(C)NC(C)=C(C(=O)OC)C1c1c[nH]nc1-c1ccc(Cl)cc1 | 8 | 2 | 5 | 4 | 9 | 8 | 7 | 1 | 3 | 29.4 | 3 | 6 | 4 | 3 | 1 | 0 | 10 | 5 | 6 |
| COC(=O)C1=C(C)NC(C)=C(C(=O)OC)C1c1c[nH]nc1-c1cc(Cl)sc1Cl | 10 | 1 | 5 | 2 | 7 | 7 | 3 | 0 | 4 | 30.3 | 3 | 3 | 1 | 2 | 2 | 0 | 10 | 4 | 8 |
| COC(=O)C1=C(C)NC(C)=C(C(=O)OC)C1c1c[nH]nc1-c1ccc(OC)cc1 | 6 | 0 | 2 | 0 | 7 | 4 | 4 | 0 | 2 | 30.2 | 0 | 0 | 2 | 0 | 0 | 0 | 7 | 0 | 4 |
| Cc1cc(C(C)(C)C)c(O)c(C(C)(C)C)c1 |  |  |  |  |  |  |  |  |  | 72.4 |  |  |  |  |  |  |  |  |  |
| CN[C@@H]1[C@H](O[C@H]2[C@H](O[C@H]3[C@H](O)[C@@H](O)[C@H](N=C(N)N)[C@@H](O)[C@@H]3N=C(N)N)O[C@@H](C)[C@]2(O)C=O)O[C@@H](CO)[C@H](O)[C@H]1O [STREPTOMYCIN] | 15 |  | 8 |  | 16 | 10 | 13 |  | 9 |  |  |  | 11 |  |  |  | 16 |  | 10 |
| OC(Cn1cncn1)(Cn1cncn1)c1ccc(F)cc1F [FLUCONAZOLE] |  | 14 |  | 15 |  |  |  | 10 |  |  | 22 | 13 |  | 11 | 21 | 20 |  | 17 |  |
| COC(=O)C1=C(C)NC(C)=C(C(=O)OC)C1c1c[nH]nc1-c1ccc(-c2ccccc2)cc1 | 9 | 0 | 8 | 2 | 10 | 10 | 8 | 2 | 5 | 25.3 | 0 | 5 | 7 | 4 | 0 | 0 | 13 | 3 | 7 |
| CCOC(=O)C1=C(C)NC(C)=C(C(=O)OCC)C1c1c[nH]nc1-c1ccc(Cl)cc1Cl | 11 | 1 | 2 | 2 | 12 | 4 | 9 | 2 | 5 | 29.2 | 4 | 3 | 7 | 2 | 1 | 1 | 6 | 4 | 7 |
| COC(=O)C1=C(C)NC(C)=C(C(=O)OC)C1c1c[nH]nc1-c1ccc(SC)cc1 | 6 | 0 | 1 | 0 | 6 | 2 | 4 | 0 | 2 | 32.2 | 0 | 0 | 3 | 0 | 0 | 0 | 4 | 0 | 3 |
